Calls of active or inactive are those of the source. No cut-off for these calls is given here.

The nature of assay [1]: Reversal of Zn-induced human soluble amyloid beta (1 to 42) aggregation after 30 mins by bis-ANS-based fluorometric analysis. In a few lines:
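Soluble Aβ oligomer aggregation monitored fluorometrically with bis-ANS.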

Assay [2] deals with SH-SY5Y. The experiment in a line: Ionophoric activity in human SH-SY5Y cells assessed as increase in cellular Fe uptake at 20 uM after 6 hrs by ICP-MS analysis relative to vehicle-treated control. The format is functional, cell-based. In a few lines:
(§1)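 SH-SY5Y neuronal cells exposed to each compound at 20 μM for 6 h. Cellular Zn, Cu and Fe content then determined by ICP-MS and compared with untreated control level.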

Assay [3] has as its system SH-SY5Y. The experiment in a line: Ionophoric activity in human SH-SY5Y cells assessed as increase in cellular Cu uptake at 20 uM after 6 hrs by ICP-MS analysis relative to vehicle-treated control. Type of assay: functional. Summed up: as §1
The test system of assay [4] is SH-SY5Y. Nature of the assay: Ionophoric activity in human SH-SY5Y cells assessed as increase in cellular Zn uptake at 20 uM after 6 hrs by ICP-MS analysis relative to vehicle-treated control. The format is functional. Summed up: as §1

On to `Oc1c(F)cc(I)c2cccnc12`, for which the EC50 in assay [1] is 2300 nM.
As for `Oc1c(Cl)cc(Cl)c2ccc(COCCF)nc12`, the result in the assay on SH-SY5Y [2] was inactive. The EC50 in assay [1] was 2400 nM.
Turning to `Oc1c(F)cc(Br)c2cccnc12`, the EC50 in assay [1] is 3500 nM.
On the same count and under the same terms, the result for `Oc1c(F)cc(Cl)c2cccnc12` reads 4900 nM.
As to `Oc1c(F)ccc2cccnc12`, the outcome in the assay with SH-SY5Y [3] was Active. Also, the outcome with SH-SY5Y [4] and with SH-SY5Y [2] was inactive.
Turning to `Oc1ccc(F)c2cccnc12`, the result in the assay with SH-SY5Y [3] was Active. Also, the result with SH-SY5Y [4] and with SH-SY5Y [2] was inactive.
For the compound `Oc1cccc2nccnc12`, the outcome in the assay on SH-SY5Y [4] and in the assay on SH-SY5Y [2] was inactive.
As for `COc1cccc2ccc(Cl)nc12`, the outcome in the assay on SH-SY5Y [4] and in the assay with SH-SY5Y [2] was inactive.
As for `CN(C)Cc1ccc2c(Cl)cc(Cl)c(O)c2n1`, the outcome in the assay on SH-SY5Y [3] and with SH-SY5Y [4] was Active. Also, in assay [1], the EC50 came out at 2000 nM.
On to `CN(Cc1cn(CCF)nn1)Cc1ccc2c(Cl)cc(Cl)c(O)c2n1`, for which the “fold change (FC)” value with SH-SY5Y [4] was over 2. In addition, in the assay with SH-SY5Y [2], the outcome was inactive. Moreover, the EC50 in assay [1] came to 2300 nM.
Consider `Oc1cccc2ccc(F)nc12`, for which the result with SH-SY5Y [3], in the assay on SH-SY5Y [4] and in the assay on SH-SY5Y [2] was inactive. For the same compound, the EC50 in assay [1] is over 120000 nM.
For `Oc1cccc2cc[nH]c12`, the outcome in the assay with SH-SY5Y [4] and in the assay with SH-SY5Y [2] was inactive.
As for `Oc1c(I)cc(F)c2cccnc12`, the “fold change (FC)” value was 6 in the assay with SH-SY5Y [3] and over 2 in the assay on SH-SY5Y [4]. In addition, the EC50 in assay [1] was 2500 nM.
As for `Oc1cccc2cc(F)cnc12`, the outcome in the assay on SH-SY5Y [3] was Active. Besides, the outcome in the assay with SH-SY5Y [4] and in the assay with SH-SY5Y [2] was inactive.
With `Oc1ccccc1/N=C/c1ccc(F)cc1`, the outcome in the assay on SH-SY5Y [4] and in the assay with SH-SY5Y [2] was inactive. Also, in assay [1], the EC50 came out at 15400 nM.
As to `CN(Cc1cn(CCCF)nn1)Cc1ccc2c(Cl)cc(Cl)c(O)c2n1`, in the assay on SH-SY5Y [4], the “fold change (FC)” value was over 2. Further, in the assay with SH-SY5Y [2], the outcome was inactive. Further, the EC50 in assay [1] worked out at 4500 nM.
Consider `Oc1cccc2cccnc12`, for which the result in the assay with SH-SY5Y [3] was Active. The outcome in the assay with SH-SY5Y [4] and in the assay with SH-SY5Y [2] was inactive.
`Oc1c(Cl)cc(F)c2cccnc12`: the “fold change (FC)” value in the assay on SH-SY5Y [3] is recorded as 6; in the assay with SH-SY5Y [4], over 2. For the same compound, the 50% effective concentration (EC50) in assay [1] worked out at 5200 nM.
`Oc1cc(F)cc2cccnc12`: the outcome in the assay on SH-SY5Y [3] was Active. The result with SH-SY5Y [4] and with SH-SY5Y [2] was inactive.
As for `Oc1c(Cl)cc(Cl)c2ccc(COCCCCF)nc12`, the outcome in the assay on SH-SY5Y [3] was Active. For the same compound, the result in the assay with SH-SY5Y [2] was inactive. Besides, the EC50 in assay [1] stood at 2000 nM.
In the case of `Oc1c(I)cc(Cl)c2cccnc12` [CLIOQUINOL], the outcome in the assay on SH-SY5Y [3] and with SH-SY5Y [4] was Active. Also, the concentration giving a half-maximal response (EC50) in assay [1] is 1800 nM.
Take `CN(Cc1cn(CCCCF)nn1)Cc1ccc2c(Cl)cc(Cl)c(O)c2n1`: the “fold change (FC)” value in the assay on SH-SY5Y [4] is on record as over 2. In addition, the outcome with SH-SY5Y [2] was inactive. The EC50 in assay [1] stood at 2800 nM.
In the case of `Oc1c(Br)cc(F)c2cccnc12`, the “fold change (FC)” value in the assay with SH-SY5Y [3] is listed as 6; with SH-SY5Y [4], over 2. The half-maximal effective concentration (EC50) in assay [1] was found to be 3700 nM.

The term EC50 denotes the midpoint of the concentration-response curve.

(Values after ChEMBL document CHEMBL3632536, “Novel Fluorinated 8-Hydroxyquinoline Based Metal Ionophores for Exploring the Metal Hypothesis of Alzheimer's Disease” (ACS Med Chem Lett, 2015).)
